Measurements taken from ChEMBL document CHEMBL1240422, “Design, synthesis and biological evaluation of 3,5-diaryl-isoxazoline/isoxazole-pyrrolobenzodiazepine conjugates as potential anticancer agents” (2010).
The source made the active and inactive calls. No cut-off for these calls is given here.

Assays:
CCRF-CEM = experiment: Anticancer activity against human CCRF-CEM cells after 48 hrs by SRB assay; format: functional
HL-60(TB) = experiment: Anticancer activity against human HL-60(TB) cells after 48 hrs by SRB assay; format: functional; settings: HL-60, 48 h
K562 = experiment: Anticancer activity against human K562 cells after 48 hrs by SRB assay; format: functional; settings: K562, 48 h
MOLT-4 = experiment: Anticancer activity against human MOLT4 cells after 48 hrs by SRB assay; format: functional; settings: MOLT-4, 48 h
A549 = experiment: Anticancer activity against human A549 cells after 48 hrs by SRB assay; format: functional; settings: A549, 48 h
Procedure, shortened: (§1)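 Grown in RPMI 1640 with 10% FBS and 2 mM L-glutamine at 37 °C, 5% CO2. Seeded at densities set by doubling time, then preincubated 24 h. Continuous 48 h drug exposure at four concentrations (0.1, 1, 10, 100), triplicate wells. Fixed with cold TCA (final 10%) at 4 °C, 60 min. Stained with 0.4% SRB in 1% acetic acid, eluted with 10 mM Tris base, read at 540/690 nm. Percent growth versus control wells.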

NCI-H226 = experiment: Anticancer activity against human NCI-H226 cells after 48 hrs by SRB assay; format: functional; settings: NCI-H226, 48 h
NCI-H23 = experiment: Anticancer activity against human NCI-H23 cells after 48 hrs by SRB assay; format: functional; settings: NCI-H23, 48 h
NCI-H322M = experiment: Anticancer activity against human NCI-H322M cells after 48 hrs by SRB assay; format: functional
NCI-H460 = experiment: Anticancer activity against human NCI-H460 cells after 48 hrs by SRB assay; format: functional; settings: NCI-H460, 48 h
COLO 205 = experiment: Anticancer activity against human COLO205 cells after 48 hrs by SRB assay; format: functional; settings: COLO 205, 48 h; procedure, shortened: as §1
HCC 2998 = experiment: Anticancer activity against human HCC2998 cells after 48 hrs by SRB assay; format: functional; settings: HCC 2998, 48 h
HCT-116 = experiment: Anticancer activity against human HCT116 cells after 48 hrs by SRB assay; format: functional; settings: HCT-116, 48 h
HCT-15 = experiment: Anticancer activity against human HCT15 cells after 48 hrs by SRB assay; format: functional; settings: HCT-15, 48 h
HT-29 = experiment: Anticancer activity against human HT-29 cells after 48 hrs by SRB assay; format: functional; settings: HT-29, 48 h
SF-539 = experiment: Anticancer activity against human SF539 cells after 48 hrs by SRB assay; format: functional; settings: SF-539, 48 h
SNB-19 = experiment: Anticancer activity against human SNB19 cells after 48 hrs by SRB assay; format: functional; settings: SNB-19, 48 h
U-251 = experiment: Anticancer activity against human U251 cells after 48 hrs by SRB assay; format: functional; settings: U-251, 48 h
LOX IMVI = experiment: Anticancer activity against human LOXIMVI cells after 48 hrs by SRB assay; format: functional
M14 = experiment: Anticancer activity against human M14 cells after 48 hrs by SRB assay; format: functional; settings: M14, 48 h
SK-MEL-2 = experiment: Anticancer activity against human SK-MEL-2 cells after 48 hrs by SRB assay; format: functional; settings: SK-MEL-2, 48 h
IGROV-1 = experiment: Anticancer activity against human IGROV1 cells after 48 hrs by SRB assay; format: functional; settings: IGROV-1, 48 h
OVCAR-3 = experiment: Anticancer activity against human OVCAR-3 cells after 48 hrs by SRB assay; format: functional; settings: OVCAR-3, 48 h
OVCAR-4 = experiment: Anticancer activity against human OVCAR4 cells after 48 hrs by SRB assay; format: functional; settings: OVCAR-4, 48 h
OVCAR-8 = experiment: Anticancer activity against human OVCAR8 cells after 48 hrs by SRB assay; format: functional; settings: OVCAR-8, 48 h
SK-OV-3 = experiment: Anticancer activity against human SKOV3 cells after 48 hrs by SRB assay; format: functional; settings: SK-OV-3, 48 h
786-0 = experiment: Anticancer activity against human 786-0 cells after 48 hrs by SRB assay; format: functional; settings: 786-0, 48 h
ACHN = experiment: Anticancer activity against human ACHN cells after 48 hrs by SRB assay; format: functional
CAKI-1 = experiment: Anticancer activity against human Caki1 cells after 48 hrs by SRB assay; format: functional; settings: CAKI-1, 48 h
UO-31 = experiment: Anticancer activity against human UO31 cells after 48 hrs by SRB assay; format: functional; settings: UO-31, 48 h
MCF7 = experiment: Anticancer activity against human MCF7 cells after 48 hrs by SRB assay; format: functional; settings: MCF7, 48 h; procedure, shortened: as §1
MDA-MB-231 = experiment: Anticancer activity against human MDA-MB-231 cells after 48 hrs by SRB assay; format: functional; settings: MDA-MB-231, 48 h
[1] = Anticancer activity against human Hs 578T cells after 48 hrs by SRB assay; format: functional
MDA-MB-435 = experiment: Anticancer activity against human MDA-MB-435 cells after 48 hrs by SRB assay; format: functional; settings: MDA-MB-435, 48 h
DU-145 = experiment: Anticancer activity against human DU145 cells after 48 hrs by SRB assay; format: functional; settings: DU-145, 48 h
PC-3 = experiment: Anticancer activity against human PC3 cells after 48 hrs by SRB assay; format: functional; settings: PC-3, 48 h; procedure, shortened: as §1
A-375 [2] = experiment: Cell cycle arrest in human A375 cells assessed as accumulation at G0/G1 phase at 4 uM after 24 hrs using propidium iodide staining by FACS; format: functional
Procedure, shortened: (§2)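 Treated A375 cells (24 h) were harvested with trypsin-EDTA and fixed in ice-cold 70% ethanol (4 °C, 30 min). After a PBS wash, they were incubated with 1 mg/mL RNase A (37 °C, 30 min) and stained with propidium iodide solution containing trisodium citrate and Triton X-100. DNA content was measured by flow cytometry on 20,000 events. Controls were DMSO-treated.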

A-375 [3] = experiment: Cell cycle arrest in human A375 cells assessed as accumulation at S phase at 4 uM after 24 hrs using propidium iodide staining by FACS; format: functional; procedure, shortened: as §2
A-375 [4] = experiment: Cell cycle arrest in human A375 cells assessed as accumulation at G2/M phase at 4 uM after 24 hrs using propidium iodide staining by FACS; format: functional; procedure, shortened: as §2
A-375 [5] = experiment: Induction of apoptosis in human A375 cells assessed as reduction in CDK2 protein level at 4 uM after 24 hrs by Western blotting; format: functional, cell-based
Procedure, shortened: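 A375 cells were treated for 24 h and lysed in ice-cold RIPA buffer (1% NP-40, 0.5% deoxycholate, 0.1% SDS, protease inhibitors). Protein was quantified by Bradford assay, and 30 µg/lane was run on 12% SDS-PAGE and transferred to PVDF. Membranes were blocked 2 h at RT in TBST with 5% blocker, incubated with primary antibody overnight at 4 °C, then with HRP secondary (1:2000, 1 h, RT). Detection was by chemiluminescence, with β-actin as loading control.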

A-375 [6] = experiment: Induction of apoptosis in human A375 cells assessed as caspase3 activation at 4 uM after 24 hrs by fluorimetry; format: functional, cell-based
Procedure, shortened: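 Caspase-3 activity was measured by a fluorometric assay on lysates of treated and untreated A375 cells.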

Q: With COc1ccc(C2=NOC(c3cc(OC)c(OC)c(OC)c3)C2)cc1OCCCCOc1cc2c(cc1OC)C(=O)N1CCC[C@H]1C=N2 (stereo not given in full) as the molecule, how does the GI50 (CCRF-CEM) read?
A: The GI50 was 160 nM.

Q: What about the GI50 (HL-60(TB)) of the same molecule?
A: Its GI50 is 180 nM.

Q: What about the GI50 (K562) of the same molecule?
A: Its GI50 is 120 nM.

Q: What about the GI50 (MOLT-4) of the same molecule?
A: Its GI50 is 200 nM.

Q: What about the GI50 (A549) of the same molecule?
A: The GI50 was 260 nM.

Q: And the GI50 (NCI-H226)?
A: The GI50 was 170 nM.

Q: And the GI50 (NCI-H23)?
A: The GI50 was 270 nM.

Q: What about the GI50 (NCI-H322M) of the same molecule?
A: The GI50 was 340 nM.

Q: What about the GI50 (NCI-H460) of the same molecule?
A: Its GI50 is 210 nM.

Q: What about the GI50 (COLO 205) of the same molecule?
A: The GI50 was 210 nM.

Q: And the GI50 (HCC 2998)?
A: The GI50 was 190 nM.

Q: And the GI50 (HCT-116)?
A: The GI50 was 180 nM.

Q: What about the GI50 (HCT-15) of the same molecule?
A: Its GI50 is 180 nM.

Q: What about the GI50 (HT-29) of the same molecule?
A: The GI50 was 360 nM.

Q: What about the GI50 (SF-539) of the same molecule?
A: Its GI50 is 220 nM.

Q: What about the GI50 (SNB-19) of the same molecule?
A: Its GI50 is 340 nM.

Q: What about the GI50 (U-251) of the same molecule?
A: Its GI50 is 300 nM.

Q: What about the GI50 (LOX IMVI) of the same molecule?
A: The GI50 was 220 nM.

Q: What about the GI50 (M14) of the same molecule?
A: The GI50 was 180 nM.

Q: What about the GI50 (SK-MEL-2) of the same molecule?
A: Its GI50 is 230 nM.

Q: What about the GI50 (IGROV-1) of the same molecule?
A: Its GI50 is 240 nM.

Q: What about the GI50 (OVCAR-3) of the same molecule?
A: The GI50 was 270 nM.

Q: What about the GI50 (OVCAR-4) of the same molecule?
A: The GI50 was 400 nM.

Q: What about the GI50 (OVCAR-8) of the same molecule?
A: The GI50 was 370 nM.

Q: And the GI50 (SK-OV-3)?
A: Its GI50 is 470 nM.

Q: What about the GI50 (786-0) of the same molecule?
A: Its GI50 is 280 nM.

Q: And the GI50 (ACHN)?
A: The GI50 was 280 nM.

Q: What about the GI50 (CAKI-1) of the same molecule?
A: Its GI50 is 250 nM.

Q: What about the GI50 (UO-31) of the same molecule?
A: Its GI50 is 290 nM.

Q: And the GI50 (MCF7)?
A: The GI50 was 200 nM.

Q: And the GI50 (MDA-MB-231)?
A: The GI50 was 190 nM.

Q: And the GI50 [1]?
A: Its GI50 is 160 nM.

Q: What about the GI50 (MDA-MB-435) of the same molecule?
A: Its GI50 is 170 nM.

Q: What about the GI50 (DU-145) of the same molecule?
A: The GI50 was 580 nM.

Q: What about the GI50 (PC-3) of the same molecule?
A: The GI50 was 2480 nM.

Q: And the Activity (A-375 [2])?
A: Its Activity is 95.2%.

Q: What about the Activity (A-375 [3]) of the same molecule?
A: Its Activity is 3.52%.

Q: What about the Activity (A-375 [4]) of the same molecule?
A: The Activity was 1.23%.

Q: What about the Activity (A-375 [5]) of the same molecule?
A: Its Activity is “Active”.

Q: And the Activity (A-375 [6])?
A: The Activity was “Active”.
